Results from ChEMBL document CHEMBL4732053, “Design, synthesis and structure-activity relationship study of novel urea compounds as FGFR1 inhibitors to treat metastatic triple-negative breast cancer” (Eur J Med Chem, 2021).
Calls of active or inactive are those of the source. The calls are words filed in the database; no cut-off is given here.

Tests used:
MDA-MB-231 [1] = assay: Cytotoxicity against human MDA-MB-231 cells assessed as reduction in cell viability incubated for 48 hrs by MTT assay; format: functional, cell-based; settings: MDA-MB-231, 48 h
In short: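 MTT assay in MDA-MB-231 cells grown in DMEM with 10% heat-inactivated FBS at 37 °C and 5% CO2. Cells were seeded at 8000 per well, left 24 h, then exposed for 48 h to 0–25 μM in DMEM with 2% FBS (final DMSO 0.1%). MTT (0.5 mg/mL) was added for 2 h, formazan was dissolved in DMSO and read at 570 nm. Runs were in triplicate and IC50 was derived from the curves.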

[2] = molecular target: Sodium-dependent dopamine transporter (Homo sapiens, UniProt Q01959); assay: Inhibition of DAT (unknown origin)
Sodium-dependent dopamine transporter, sequence (Q01959 whole entry): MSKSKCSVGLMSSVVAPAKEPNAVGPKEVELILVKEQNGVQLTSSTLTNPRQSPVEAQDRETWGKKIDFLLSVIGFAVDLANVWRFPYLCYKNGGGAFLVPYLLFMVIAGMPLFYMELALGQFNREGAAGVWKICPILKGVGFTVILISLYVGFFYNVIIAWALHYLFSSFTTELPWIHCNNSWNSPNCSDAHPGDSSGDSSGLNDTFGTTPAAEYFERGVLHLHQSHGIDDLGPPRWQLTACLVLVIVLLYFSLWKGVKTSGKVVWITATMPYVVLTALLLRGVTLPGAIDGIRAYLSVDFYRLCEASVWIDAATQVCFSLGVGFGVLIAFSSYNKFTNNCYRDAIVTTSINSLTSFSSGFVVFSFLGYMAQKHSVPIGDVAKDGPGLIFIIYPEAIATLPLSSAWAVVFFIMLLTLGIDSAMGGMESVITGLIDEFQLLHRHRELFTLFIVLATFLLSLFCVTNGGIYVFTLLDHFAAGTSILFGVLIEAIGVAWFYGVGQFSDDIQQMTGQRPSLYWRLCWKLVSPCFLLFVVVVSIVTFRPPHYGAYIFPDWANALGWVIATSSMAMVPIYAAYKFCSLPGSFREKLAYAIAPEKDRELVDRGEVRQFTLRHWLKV

[3] = molecular target: DAT (sodium-dependent dopamine transporter) (Homo sapiens, UniProt Q01959); assay: Inhibition of DAT (unknown origin) at 10 uM relative to control
DAT (sodium-dependent dopamine transporter), sequence (Q01959 whole entry): as above
In short: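 Primary radioligand-binding screen by the NIMH Psychoactive Drug Screening Program. Each compound was tested at a final concentration of 10 μM in triplicate or quadruplicate, and % inhibition was recorded. Data are mean ± SEM of four independent experiments. Compounds reaching at least 50% antagonist activity went on to secondary dose-response assays.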

MDA-MB-231 [4] = assay: Induction of apoptosis in human MDA-MB-231 cells assessed as fold increase in apoptotic index at 5 uM relative to control; format: functional
MDA-MB-231 [5] = assay: Induction of apoptosis in human MDA-MB-231 cells assessed as caspase-3 cleavage; format: functional, cell-based
In short: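 MDA-MB-231 cells treated 48 h, lysed on ice in RIPA buffer with protease and phosphatase inhibitors, then centrifuged. Equal protein loads were run on SDS-PAGE and transferred to PVDF. Blots were probed for cleaved caspase-3 and total caspase-3 (1:1000), with β-tubulin (1:2000) as loading control. Detection used HRP chemiluminescence with goat anti-rabbit secondary, and bands were quantified by densitometry.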

MDA-MB-231 [6] = assay: Induction of apoptosis in human MDA-MB-231 cells at 1 uM incubated for 48 hrs; format: functional, cell-based
MDA-MB-231 [7] = assay: Effect on cell cycle in human MDA-MB-231 cells at 0 to 5 uM; format: functional, cell-based; settings: dose 0-5 µM
[8] = Metabolic stability in Sprague-Dawley rat liver microsomes assessed as parent compound remaining in presence of NADPH measured up to 60 mins by LC-MS/MS analysis; format: ADME, Microsome; settings: 1 h
In short: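 Pooled male Sprague-Dawley rat liver microsomes (6.2% mixture in potassium phosphate buffer) were used with an NADPH regenerating system. Compound, diluted to 5 μM before mixing, was prewarmed 10 min at 37 °C, then incubated with microsomes at 37 °C with shaking. Samples taken at 0, 5, 15, 30 and 60 min were quenched in ice-cold acetonitrile and centrifuged. Analysis was by LC-MS/MS, giving % remaining versus T0 from peak area ratios. Three independent experiments in triplicate.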

[9] = molecular target: Fibroblast growth factor receptor 1 (Homo sapiens) (UniProt P11362); assay: Inhibition of FGFR1 phosphorylation in human […] cells at 3 to 6 uM incubated for 48 hrs in presence of bFGF by immunoblotting analysis; format: cell-based; settings: MDA-MB-231, dose 3-6 µM
Fibroblast growth factor receptor 1 (Homo sapiens), sequence (P11362 22-822 limits assumed): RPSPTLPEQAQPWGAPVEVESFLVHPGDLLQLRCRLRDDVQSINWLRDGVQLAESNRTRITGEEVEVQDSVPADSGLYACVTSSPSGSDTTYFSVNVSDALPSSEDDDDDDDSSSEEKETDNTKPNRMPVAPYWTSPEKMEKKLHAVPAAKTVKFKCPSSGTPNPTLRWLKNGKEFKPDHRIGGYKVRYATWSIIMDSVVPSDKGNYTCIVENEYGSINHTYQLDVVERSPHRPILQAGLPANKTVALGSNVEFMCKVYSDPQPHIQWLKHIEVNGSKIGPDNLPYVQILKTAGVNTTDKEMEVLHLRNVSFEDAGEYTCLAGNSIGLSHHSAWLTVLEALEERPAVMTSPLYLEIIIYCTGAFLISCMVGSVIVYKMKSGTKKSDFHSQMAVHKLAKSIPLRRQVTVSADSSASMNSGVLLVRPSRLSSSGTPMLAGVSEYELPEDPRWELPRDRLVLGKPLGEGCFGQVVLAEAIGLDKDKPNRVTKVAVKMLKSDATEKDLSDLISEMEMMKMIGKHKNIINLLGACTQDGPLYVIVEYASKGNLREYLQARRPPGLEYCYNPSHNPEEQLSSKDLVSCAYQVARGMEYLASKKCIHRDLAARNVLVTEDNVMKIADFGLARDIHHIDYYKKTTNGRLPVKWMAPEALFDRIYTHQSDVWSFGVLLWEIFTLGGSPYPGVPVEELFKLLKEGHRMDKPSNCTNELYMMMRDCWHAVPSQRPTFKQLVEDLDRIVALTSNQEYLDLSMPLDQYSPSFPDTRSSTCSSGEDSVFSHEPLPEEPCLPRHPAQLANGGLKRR
In short: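 MDA-MB-231 cells treated 48 h with or without bFGF, lysed in RIPA buffer with protease and phosphatase inhibitors. Equal protein loads were run on SDS-PAGE and transferred to PVDF. Blots were probed with anti-pFGFR1 (1:1000), using β-tubulin (1:2000) as loading control. Bands were detected by HRP chemiluminescence and quantified by densitometry; n = 3.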

MDA-MB-231 [10] = assay: Induction of apoptosis in human MDA-MB-231 cells incubated for 48 hrs; format: functional, cell-based

inhibition at 10 µM [3]	Structure (SMILES)	IC50 (MDA-MB-231 [1])	also measured
–	Cc1cccc(NC(=O)NCCCCC(c2ccc(F)cc2)c2ccc(F)cc2)c1	> 20 µM	–
–	O=C(NCCCCC(c1ccc(F)cc1)c1ccc(F)cc1)Nc1cccc(C(F)(F)F)c1	3.38 µM	–
51%	O=C(NCCCCC(c1ccc(F)cc1)c1ccc(F)cc1)c1ccc(Cl)c(C(F)(F)F)c1	11.7 µM	Ki [2]: 603 nM
85%	O=C(NCCCCN(c1ccc(F)cc1)c1ccc(F)cc1)Nc1ccc(Cl)c(C(F)(F)F)c1	5.04 µM	Ki [2]: 43 nM
–	O=C(OCCCC(c1ccc(F)cc1)c1ccc(F)cc1)c1cc(Cl)c(OCc2ccccc2)c(Cl)c1	> 20 µM	–
–	Fc1ccc(C(CCCCNC(=S)Nc2ccc(Cl)c(C(F)(F)F)c2)c2ccc(F)cc2)cc1	3.66 µM	–
–	O=C(NCCCCCc1ccc(F)cc1)Nc1ccc(Cl)c(C(F)(F)F)c1	5.44 µM	–
86%	O=C(NCCCC(c1ccc(F)cc1)c1ccc(F)cc1)Nc1ccc(Cl)c(C(F)(F)F)c1	3.5 µM	Ki [2]: 141 nM
59%	Cc1ccc(C(CCCCNC(=O)Nc2ccc(Cl)cc2)c2ccc(C)cc2)cc1	17.9 µM	Ki [2]: 535 nM
–	O=C(Nc1ccc(Cl)c(C(F)(F)F)c1)N1CCC(=C(c2ccc(F)cc2)c2ccc(F)cc2)CC1	5.65 µM	–
24%	O=C(NCCCCC(c1ccc(F)cc1)c1ccc(F)cc1)Nc1ccc(I)cc1	11.8 µM	–
–	O=C(NCCCCC(c1ccc([N+](=O)[O-])cc1)c1ccc([N+](=O)[O-])cc1)Nc1ccc(Cl)c(C(F)(F)F)c1	1.23 µM	–
–	OC1(c2ccc(Cl)c(C(F)(F)F)c2)CCN(CCCC(c2ccc(F)cc2)c2ccc(F)cc2)CC1 [PENFLURIDOL]	2.3 µM	–
–	O=C(NCCCCC(c1ccc(F)cc1)c1ccc(F)cc1)Nc1cccc(Cl)c1	5.07 µM	–
76%	CC(=O)Nc1cc(NC(=O)NCCCCC(c2ccc(F)cc2)c2ccc(F)cc2)ccc1Cl	9.12 µM	Ki [2]: 609 nM
49%	O=C(Nc1ccc(Cl)c(C(F)(F)F)c1)OCCCCC(c1ccc(F)cc1)c1ccc(F)cc1	4.58 µM	–
68%	O=C(NCCCCN(c1ccc(F)cc1)c1ccc(F)cc1)Nc1ccc(Cl)cc1	> 20 µM	Ki [2]: 405 nM
–	Nc1ccc(NC(=O)NCCCCC(c2ccc(F)cc2)c2ccc(F)cc2)cc1	> 20 µM	–
–	O=C(NCCCCC(c1ccc(F)cc1)c1ccc(F)cc1)Nc1ccc([N+](=O)[O-])c(C(F)(F)F)c1	4.55 µM	fold change (FC) (MDA-MB-231 [4]): 10.6; Activity (MDA-MB-231 [5]): Active; Activity (MDA-MB-231 [6]): Active; Activity (MDA-MB-231 [7]): inactive; Stabilty [8]: Stable; inhibition [9]: Active; Activity (MDA-MB-231 [10]): Dose-dependent effect
79%	Cc1ccc(NC(=O)NCCCCC(c2ccc(F)cc2)c2ccc(F)cc2)cc1C	> 20 µM	Ki [2]: 80 nM
–	CC(=O)Nc1ccc(C(CCCCNC(=O)Nc2ccc(Cl)c(C(F)(F)F)c2)c2ccc(NC(C)=O)cc2)cc1	> 20 µM	–
–	O=C(NCCCCN(c1ccc(F)cc1)c1ccc(F)cc1)Nc1ccc(I)cc1	> 20 µM	–
–	O=C(NCCCCC(c1ccc(F)cc1)c1ccc(F)cc1)Nc1ccc(C(F)(F)F)cc1	2.78 µM	–
–	Nc1ccc(C(CCCCNC(=O)Nc2ccc(Cl)c(C(F)(F)F)c2)c2ccc(N)cc2)cc1	12.2 µM	–
75%	COc1ccc(C(CCCCNC(=O)Nc2ccc(Cl)c(C(F)(F)F)c2)c2ccc(OC)cc2)cc1	3.3 µM	Ki [2]: 40 nM
20%	O=C(NCCCCC(c1ccc(F)cc1)c1ccc(F)cc1)Nc1ccc(Cl)cc1C(F)(F)F	> 20 µM	–
73%	CN(CCCCC(c1ccc(F)cc1)c1ccc(F)cc1)C(=O)Nc1ccc(Cl)c(C(F)(F)F)c1	6.02 µM	Ki [2]: 998 nM

inhibition at 10 µM [3]	Structure (SMILES)	IC50 (MDA-MB-231 [1])	also measured
–	O=C(NCCCCC(c1ccc(OC(F)(F)F)cc1)c1ccc(OC(F)(F)F)cc1)Nc1ccc(Cl)c(C(F)(F)F)c1	1.69 µM	–
33%	O=C(CCCCC(c1ccc(F)cc1)c1ccc(F)cc1)Nc1ccc(Cl)c(C(F)(F)F)c1	11.4 µM	–
–	Nc1cc(NC(=O)NCCCCC(c2ccc(F)cc2)c2ccc(F)cc2)ccc1Cl	9.24 µM	–
–	Fc1ccc(C(CCCCOCc2ccc(Oc3ccc(Cl)cc3)cc2)c2ccc(F)cc2)cc1	> 20 µM	–
–	Fc1ccc(C(CCCCOC2COC(c3ccccc3)OC2)c2ccc(F)cc2)cc1 (configuration not stated)	> 20 µM	–
–	O=C(NCCCCC(c1ccc(F)cc1)c1ccc(F)cc1)Nc1cccc([N+](=O)[O-])c1	3.79 µM	–
–	O=C(NCCCCC(c1ccc(F)cc1)c1ccc(F)cc1)Nc1ccc([N+](=O)[O-])cc1	6.47 µM	–
–	Cc1ccc(NC(=O)NCCCCN(c2ccc(F)cc2)c2ccc(F)cc2)cc1C	> 20 µM	–
38%	Cc1ccc(C(CCCCNC(=O)Nc2ccc(Cl)c(C(F)(F)F)c2)c2ccc(C)cc2)cc1	2.51 µM	–
90%	O=C(NCCCCC(c1ccc(F)cc1)c1ccc(F)cc1)Nc1ccc(Cl)c(C(F)(F)F)c1	3.15 µM	Ki [2]: 6.5 nM; Stabilty [8]: Stable
–	O=C(NCCCCC(c1ccc(F)cc1)c1ccc(F)cc1)Nc1ccc([N+](=O)[O-])c(Cl)c1	3.47 µM	–
–	O=S(=O)(c1ccc(Cl)c(C(F)(F)F)c1)N1CCN(CCCCC(c2ccc(F)cc2)c2ccc(F)cc2)CC1	> 20 µM	–
24%	O=C(Nc1ccc(Cl)c(C(F)(F)F)c1)N1CCC(CC(c2ccc(F)cc2)c2ccc(F)cc2)CC1	4.84 µM	–
77%	O=C(NCCCCCC(c1ccc(F)cc1)c1ccc(F)cc1)Nc1ccc(Cl)c(C(F)(F)F)c1	2.57 µM	Ki [2]: 399 nM
64%	COc1ccc(C(CCCCNC(=O)Nc2ccc(Cl)c([N+](=O)[O-])c2)c2ccc(OC)cc2)cc1	3.99 µM	Ki [2]: 144 nM
–	COC(=O)c1ccc(NC(=O)NCCCCC(c2ccc(F)cc2)c2ccc(F)cc2)cc1C(F)(F)F	4.43 µM	–
–	CC(=O)Nc1ccc(NC(=O)NCCCCC(c2ccc(F)cc2)c2ccc(F)cc2)cc1	> 20 µM	–
26%	CN(CCCCC(c1ccc(F)cc1)c1ccc(F)cc1)C(=O)N(C)c1ccc(Cl)c(C(F)(F)F)c1	> 20 µM	–
–	O=C(NCCCCC(c1ccc(F)cc1)c1ccc(F)cc1)Nc1ccc(Br)cc1I	> 20 µM	–
58%	Cc1cc(Cl)ccc1NC(=O)NCCCCC(c1ccc(F)cc1)c1ccc(F)cc1	> 20 µM	Ki [2]: 118 nM
–	Fc1ccc(C(CCCCN(c2ccc(F)cc2)c2ccc(F)cc2)c2ccc(F)cc2)cc1	> 20 µM	–
–	Cc1ccc(NC(=O)NCCCCC(c2ccc(F)cc2)c2ccc(F)cc2)cc1	> 20 µM	–
–	O=C(NCCCCC(c1ccc(F)cc1)c1ccc(F)cc1)Nc1ccc(Cl)c([N+](=O)[O-])c1	4.06 µM	–
–	O=C(NCCCCC(c1ccccc1)c1ccccc1)Nc1ccc(Cl)c(C(F)(F)F)c1	5.72 µM	–
–	O=C(NCCCCN(c1ccc(F)cc1)c1ccc(F)cc1)Nc1ccc(Br)cc1I	> 20 µM	–
–	O=C(NCCCCC(c1ccc(F)cc1)c1ccc(F)cc1)Nc1ccc(C(=O)O)c(C(F)(F)F)c1	> 20 µM	–
52%	O=C(Nc1ccc(Cl)c(C(F)(F)F)c1)N1CCC(C(c2ccc(F)cc2)c2ccc(F)cc2)CC1	11.4 µM	Ki [2]: 1590 nM
